Results reported in PubChem BioAssay.
A number with no mark means an inactive call. Results filed as inconclusive are left out. Calls of active or inactive are those of the source.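 Rule for the calls, unless noted: active = inhibition over a set limit, the all-compound mean plus 3 SD, in both replicate runs; inconclusive = over that limit in just one replicate run; inactive = at or under that limit in both runs.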

Tests used:
[1] = S. cerevisiae growth inhibition in permissive medium (OD615), pilot counter-assay for S. cerevisiae lifespan shortening project, permissive growth control (AID 705;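 active = growth inhibition above 25% in both replicates, a cutoff set 3 SD above the mean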); conditions: OD615, 24 h, at 10 µM, hits give high values
In short: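 Material: engineered DeaD yeast; Compound: one dose 10 µM, DMSO 0.25% final; Detection: absorbance (optical density) at 615 nm; Buffer or medium: permissive raffinose/galactose medium; Timing: 24 h exposure, 30 °C.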

[2] = S. cerevisiae growth inhibition in restrictive medium, OD615, pilot screen, restrictive growth control, yeast lifespan reduction project (AID 706;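 active = growth inhibition above a set limit, 3 SD over mean compound inhibition, in both replicates, cut at about 43% in these data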;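 note: modified DeaD lifespan yeast strain shifted to restrictive glucose medium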); conditions: OD615, 48 h, at 10 µM, hits give high values
In short: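 Buffer or medium: restrictive glucose medium (CSMM-D); test system: modified S. cerevisiae; doses: single dose of 10 µM compound final, 0.25% DMSO; schedule: 48 h compound exposure at 30 °C; detection: absorbance (optical density) measured at 615 nm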

[3] = doxorubicin toxicity protection in MRP-1 cells – H69AR cells, CellTiter-Glo, duplicate, MRP-1 activator project, pilot screen (AID 807;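 active = viability increase at or above a cutoff of the median across tested compounds plus 3 SD, cut at about 8.5% in these data, passing the limit was not always enough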;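 note: compound pretreatment 18-22 h then 72 h combined with doxorubicin; 0% = doxorubicin alone and 100% = vehicle without doxorubicin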); conditions: H69AR viability with doxorubicin, CellTiter-Glo luminescence; at 10 µM; hits give high values
[4] = viability of HCT116 without oncogenic beta-catenin – human colon tumor cells, pilot screen (AID 823;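 active = cell viability at or below a set limit in both duplicate runs, the limit being the all-compound median minus 4 SD, cut at about 23% in these data, passing the limit was not always enough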;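 note: 0% = wells killed by 20 µM Hyamine and 100% = untreated DMSO cell wells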); conditions: HCT116 beta-catenin knockout viability, CellTiter-Glo, 60 h; at 10 µM; hits give low values
[5] = viability of PTEN-null HCT116 cells – cell-based, HCT116 clonal line, CellTiter-Glo, pilot screen (AID 824;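 active = viability at or below 27.92% in each of two runs, the all-compound median minus 4 SD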;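 note: 0% = 20 µM Hyamine control and 100% = vehicle cell control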); conditions: HCT116 PTEN-deleted viability, 60 h, at 10 µM, hits give low values
[6] = RAM pathway blockade in budding yeast – dse1pr::URA3 reporter, 5-FOA selection, pilot screen (AID 869);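 note: 0% = DMSO wells with no growth and 100% = 10 µM 1-NA-PP1 with full growth; RAM network block rescues cells from 5-FOA so hits raise OD615 growth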; conditions: S. cerevisiae dse1pr::URA3 5-FOA growth, OD615, 2 d; at 10 µM; hits give high values; strain carries analog-sensitive mutant Cbk1 kinase
[7] = RAM signaling pathway blockade in yeast – S. cerevisiae, Pdr1DBD-CYC8 efflux-inhibited sensitized strain, primary screen (AID 1298;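 active = RAM network inhibition above 8.4% in each of two replicates, 3 SD over the compound average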;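 note: 0% = DMSO untreated cells without growth and 100% = 10 µM 1-NA-PP1 full growth; higher means more yeast growth rescued from 5-FOA killing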); conditions: S. cerevisiae cbk1-as DSE1-URA3 strain, 5-FOA growth OD615, 2 d; at 50 µM; hits give high values

Structure (SMILES) | growth inhibition [1] [%] | growth inhibition [2] [%] | viability increase [3] [%] | viability [4] | viability [5] | inhibition [6] [%] | RAM network inhibition [7] [%]
O=C(CSc1nnc(Cc2cc(=O)[nH]c(=O)[nH]2)n1-c1ccc(F)cc1)N1CCCCC1 | -4.41 | 1.35 | -0.28 | 104% | 105% | 0.87 | 2.55
COc1ccc(C)cc1NC(=O)CN1C(=O)c2ccccc2S1(=O)=O | 6.31 | 10.8 | -2.12 | 102% | 94.4% | 3.04 | 4.58
Cn1c(C(=O)NCCN2CCCCCC2)cc2c(=O)n(C)c3ccccc3c21 | -1.66 | 0.56 | -5.04 | 65.7% | 74.9% | 1.29 | 5.21
Cc1ccc(N2C(=O)c3ccccc3C2Nc2ccccc2F)nc1 (configuration not stated) | -7.38 | -1.2 | -1.31 | 88.3% | 90.8% | 2.46 | 10.5
O=c1c2ccccc2nc(SCc2nnc(-c3ccccc3)o2)n1-c1ccccc1 | -13.1 | -8.7 | -3.18 | 75.4% | 84.6% | 1.96 | 5.69
O=S(=O)(c1cccc(-n2cnnn2)c1)N1CCOCC1 | -5.21 | -3.17 | -1.69 | 94.3% | 93% | 1.6 | 2.96
COc1ccc(N(CC(=O)Nc2ccc3c(c2)OCO3)S(C)(=O)=O)c(OC)c1 | -12.6 | -4.5 | -2.19 | 97.9% | 96.5% | 1.41 | 4.05
COc1cccc(C2CC(=O)NC(SC)=C2C#N)c1 (configuration not stated) | -1.85 | -4.75 | -2.47 | 98.7% | 95.7% | -0.015 | 2.87
CCCCNC(=O)CS(=O)Cc1nc(-c2ccc(C)cc2)oc1C (configuration not stated) | -7.66 | 0.83 | -2.08 | 87.4% | 88.5% | -0.365 | 2.19
O=C(CN(c1ccc(F)cc1)S(=O)(=O)c1ccc2c(c1)OCCO2)N1CCOCC1 | -3.38 | -12.4 | -2.08 | 107% | 104% | 0.625 | 2.45
CCOc1ccc(CCNC(=O)c2nnc(Cc3ccc(F)cc3)o2)cc1OCC | -5.33 | 7.65 | -2.55 | 103% | 95.2% | 1.5 | 5.06
Cc1cccc(NC(=O)CSc2nnc(-c3ccccc3)n2N)c1 | -0.87 | 0.675 | -1.81 | 100% | 98.9% | 1.93 | 4.31
O=C(CCn1c(=O)oc2ccccc21)N1CCN(c2ccc(F)cc2)CC1 | 2.05 | -4.67 | -0.8 | 107% | 102% | 1.09 | 3.71
O=C1CCC(C(=O)N(c2ccccc2)C2(C(=O)NC3CCCCC3)CCCCC2)N1 (configuration not stated) | 1.54 | 2.4 | -0.07 | 94.3% | 97.2% | 0.505 | 1.6
CCC(Sc1nc(=O)cc(N)n1CCc1ccccc1)C(=O)Nc1cc(C)on1 (configuration not stated) | -3.68 | -7.75 | -1.78 | 104% | 95.7% | 1.33 | 6.71
CCN1CCN(Cc2ccc(NC(=O)Nc3ccccc3OC)cc2)CC1 | -1.11 | 4.37 | 0.28 | 108% | 105% | 0.235 | 2.68
COC(=O)CCS(=O)(=O)c1cc(Cl)ccc1Cl | -5.18 | 7.17 | -1.81 | 95.4% | 94.9% | -1.08 | 1.34
C=CCSC1=NC(N)=C(C#N)C2(CCCCC2)C1C(N)=O (configuration not stated) | -4.98 | 2.22 | -1.39 | 92.5% | 96.6% | 0.77 | 2.04

Structure (SMILES) | growth inhibition [1] [%] | growth inhibition [2] [%] | viability increase [3] [%] | viability [4] | viability [5] | inhibition [6] [%] | RAM network inhibition [7] [%]
O=C(CCS(=O)NCc1ccccc1)NCc1ccccc1 (configuration not stated) | -7.98 | -11.4 | -2.13 | 99.7% | 99.9% | 0.425 | 1.51
Cc1noc(C)c1S(=O)(=O)N(CC(=O)Nc1ccc2c(c1)OCO2)c1ccc(C(C)C)cc1 | -5.59 | -3.17 | -3.69 | 96.4% | 93.5% | 2.64 | -0.06
Cc1cc(C)cc(N(CC(=O)N2CCn3c2nc2ccccc23)S(=O)(=O)c2c(C)noc2C)c1 | -5.97 | 11.2 | -4.06 | 88.9% | 90.9% | 1.79 | 10.1
Cc1cccc(OCCn2c(=O)n(C)c3ccccc32)c1 | -9.27 | -5.27 | -2.39 | 85.3% | 83% | 0.755 | 0.1
COc1ccccc1CNc1ncnc2c1cnn2-c1ccccc1 | -13.5 | -7.05 | -4.76 | 74.2% | 79% | 0.575 | 0.57
C=CCn1c(CCCNC(=O)C(C)(C)C)nc2ccccc21 | -10.7 | -20.9 | -1.33 | 99.7% | 96.1% | 0.295 | 5.54
O=C(c1cccc2c1-c1ccccc1/C2=N/O)N1CCCCC1 | 6.27 | -0.58 | -3.72 | 88.5% | 92.3% | 0.91 | 4.23
Cc1onc(-c2ccccc2Cl)c1C(=O)NCC1CCCO1 (configuration not stated) | -0.6 | 3.56 | -1.44 | 88.7% | 95.8% | 1.24 | -0.74
CCCc1n[nH]c2c1C(=O)CC(C)(C)C2 | -9.08 | -9.82 | -1.76 | 95.6% | 102% | 0.98 | 2.76
Brc1cccc(-c2nnc3sc(CNC4CCCC4)cn23)c1 | -6.88 | 5.62 | -0.97 | 95.7% | 89.6% | 1.56 | 3.26
COc1cc2[nH]c(=O)n(CCC(=O)NC3CCN(Cc4ccccc4)CC3)c(=O)c2cc1OC | -0.585 | -8.45 | -1.84 | 101% | 94.3% | 2.09 | -0.53
CCCn1c(CNC(=O)c2cccs2)nc2ccccc21 | -9.53 | -7.64 | -1.28 | 101% | 103% | 2.32 | 2.11
Cn1c(=O)c2c(SCC(=O)N3CCC(Cc4ccccc4)CC3)nc(C3CC3)nc2n(C)c1=O | -0.44 | -9.93 | -1.06 | 92.9% | 88.1% | 1.28 | 0.47
CC1=C(C(=O)Nc2ccccc2)C(c2ccco2)C(C#N)=C(SCc2ccccc2)N1 (configuration not stated) | 9 | 14.5 | -7.63 | 11.8% (active) | 9.06% (active) | 3.18 | 3.38
COc1ccc(CNC(=O)c2onc(C)c2Cl)cc1 | -14.2 | -17.2 | -1.96 | 96% | 93.7% | 2.31 | 4.91
CCN(CC)S(=O)(=O)c1ccc(Cl)c(C(=O)NC2CCCC2)c1 | -6.5 | -7.35 | 0.17 | 92.9% | 97.1% | 0.145 | 3.38
CCOc1ccc(C2C(C(=O)NC)=C(C)Nc3nc4ccccc4n32)cc1OC (configuration not stated) | -4.37 | -0.94 | 0.24 | 98.8% | 103% | 1.18 | 2.01
CCOC(=O)c1sc(NC(=O)c2ccc(Cl)s2)cc1C | -0.47 | -4.72 | 0.81 | 105% | 94.9% | 2.33 | 5.22
